Results collected from several papers.
Each line is one published result; the experiments were not run side by side.
Target: Activin receptor type-1B (ACVR1B, Homo sapiens, UniProt P36896)
Sequence (P36896 24-505, as in one of the studies): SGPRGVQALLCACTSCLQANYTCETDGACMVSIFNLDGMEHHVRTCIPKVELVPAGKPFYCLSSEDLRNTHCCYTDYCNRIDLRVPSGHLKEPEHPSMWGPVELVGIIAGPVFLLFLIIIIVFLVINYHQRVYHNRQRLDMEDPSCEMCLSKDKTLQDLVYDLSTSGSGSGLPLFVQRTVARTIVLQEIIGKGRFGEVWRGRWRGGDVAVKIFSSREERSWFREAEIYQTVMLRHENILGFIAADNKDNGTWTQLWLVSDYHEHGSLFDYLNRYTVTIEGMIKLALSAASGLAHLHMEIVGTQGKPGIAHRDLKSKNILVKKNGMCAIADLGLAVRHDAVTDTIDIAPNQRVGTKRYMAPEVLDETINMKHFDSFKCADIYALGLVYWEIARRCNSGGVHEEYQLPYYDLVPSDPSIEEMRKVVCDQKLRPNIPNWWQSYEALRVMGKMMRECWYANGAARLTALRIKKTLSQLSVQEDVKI

Structure (SMILES)	effect on	mode	technique	concentration	endpoint	result
Cc1cnc(NC2CCOCC2)nc1-n1cnc(C(=O)NC(CN)c2cc(F)cc(Cl)c2)c1 (centres unmarked)	enzyme activity	inhibitor	radiometric	1 µM	remaining activity	109%
N#CCCc1ccc2c(c1)-c1[nH]c3ccc([N+](=O)[O-])cc3c1CC(=O)N2	cell-free assay	–	–	0.5 µM	remaining signal	110%
Cn1c2c(c3ccc(Cl)c(Cl)c31)C(C#N)C(C)(C)NC2=O (centres unmarked)	thermal stability	–	DSF	10 µM	ΔTm	2.9 °C
O=C(NC[C@@H]1[C@H]2CN(C(=O)OCc3cc(C(F)(F)F)cc(C(F)(F)F)c3)C[C@@H]12)c1ccc2[nH]nnc2c1	cell-free assay	–	competition with immobilised ligand	1 µM	remaining binding	100%
Cc1ccc(Nc2nccc(N(C)c3ccc4c(C)n(C)nc4c3)n2)cc1S(N)(=O)=O	cell-free assay	inhibitor	–	0.3 µM	inhibition	-22%
O=C(O)[C@@H]1[C@@H](Cn2nnc3ccccc3c2=O)CC[C@H]1C(=O)c1ccc(OCCC2CCOCC2)cc1	cell-free assay	–	competition with immobilised ligand	1 µM	remaining binding	100%
CS(=O)(=O)Nc1cccc(-c2csc(NC(=O)CSc3nc4nccnc4c(=O)n3CCc3ccccc3)n2)c1	enzyme activity	inhibitor	–	10 µM	inhibition	2%
Nc1ncnc2occ(-c3ccc(NC(=O)Nc4cc(C(F)(F)F)ccc4F)cc3)c12	cell-free assay	–	–	20 µM	remaining signal	99%
CSc1cccnc1N1CCN(Cc2nc3ccccc3[nH]2)CC1	cell-free assay	–	competition with immobilised ligand	1 µM	remaining binding	100%
CCN(CC)CCNC(=O)c1c(C)[nH]c(/C=C2\C(=O)Nc3ccc(F)cc32)c1C	cell-free assay	–	–	0.5 µM	remaining signal	101%
Cn1nc(C(=O)NCc2ccc(C(=O)O)cc2)cc1-c1ccc2[nH]ccc2c1	cell-free assay	–	competition with immobilised ligand	0.1 µM	remaining binding	83%
Cc1sc(C(=O)NC2COC2)cc1-n1cc(NC(=O)Nc2c(F)cccc2Cl)cn1	enzyme activity	inhibitor	–	10 µM	remaining activity	78.5%
O=C(N1CCS(=O)(=O)CC1)N1C[C@H](c2ccc(OC(F)(F)F)cc2)C[C@H](c2nc(C3CC3)no2)C1	cell-free assay	–	competition with immobilised ligand	1 µM	remaining binding	100%
Cn1c2c(Cl)c(Cl)ccc2c2cc[nH]c(=O)c21	thermal stability	–	DSF	10 µM	ΔTm	3.1 °C
c1ccc(N2CCN(Cc3nc4ccccc4[nH]3)CC2)nc1	cell-free assay	–	competition with immobilised ligand	1 µM	remaining binding	85%
COc1cc2ncnc(Nc3ccc(Oc4ccccc4)cc3C)c2cc1OC	enzyme activity	inhibitor	–	1 µM	inhibition	-2%
COc1cc(Cl)c(C(=O)N[C@@H](CN[C@H]2CC[C@@H](N)CC2)Cc2ccc(C#N)cc2)cc1-c1ccc(CN[C@H](C)c2ccc(C)cc2)o1	enzyme activity	inhibitor	–	1 µM	remaining activity	92%
Cc1ccc(C(=O)Nc2ccc(CN3CCN(C)CC3)c(C(F)(F)F)c2)cc1C#Cc1cnc2cccnn12	enzyme activity	–	–	23.5 nM	remaining activity	100%
COc1cc(-c2cc(-c3ccc(N4CCNCC4)cc3)cnc2C)cc(OC)c1OC	enzyme activity	inhibitor	–	1 µM	inhibition	36%
CNC(=O)c1cc(Oc2ccc(NC(=O)Nc3ccc(Cl)c(C(F)(F)F)c3)cc2)ccn1	cell-free assay	inhibitor	–	10 µM	inhibition	17%
CN(C)C1CCN(CC#Cc2nn(C3CCCC3)c3nc(NCc4ccccc4)ncc23)C1 (centres unmarked)	enzyme activity	inhibitor	FRET	0.1 µM	inhibition	0%
CS(=O)(=O)c1cc(C2(NC(=O)c3cncc4c3cnn4-c3ccc(F)cc3)CC2)ccn1	cell-free assay	–	competition with immobilised ligand	1 µM	remaining binding	100%
CCCOc1ccc(OC)c(F)c1C(=O)c1ccc(C(=O)N[C@@H]2CNC[C@H]2NC(=O)c2ccc3[nH]ncc3c2)cc1	enzyme activity	inhibitor	–	10 µM	remaining activity	91%
Cn1c2c(c3ccc(Cl)c(Cl)c31)C(C#N)C1(CCNCC1)NC2=O (racemic)	thermal stability	–	DSF	10 µM	ΔTm	-0.1 °C
O=c1cc(-c2cccc3c2Sc2ccccc2S3)oc(N2CCOCC2)c1	enzyme activity	inhibitor	–	0.5 µM	remaining activity	114%
Cn1c2c(c3ccc(Cl)c(Cl)c31)C(C#N)C1(CCOCC1)NC2=O (centres unmarked)	thermal stability	–	DSF	10 µM	ΔTm	0.2 °C
CC(C)(C)c1nc(-c2cccc(NS(=O)(=O)c3c(F)cccc3F)c2F)c(-c2ccnc(N)n2)s1	enzyme activity	inhibitor	radiometric	1 µM	remaining activity	22%
CN1CCN(c2cnc3c(C4CCN(C(=O)c5ccc(OC(F)(F)F)cc5N)CC4)ncnc3c2)CC1	cell-free assay	–	competition with immobilised ligand	1 µM	remaining binding	79%
CN1CCC2(CC1)NC(=O)c1c(c3ccc(Cl)c(Cl)c3n1C)C2C#N (racemic)	thermal stability	–	DSF	10 µM	ΔTm	0.3 °C
